The text below walks through data of publication PMC5518655 (Acta Pharmaceutica Sinica. B, 2017).

The target in one experiment is DEN2 serine protease. The conditions noted are these: cited from earlier work.
The target of the next experiment is DENV2 NS2B/NS3 protease (Dengue virus type 2, UniProt P14340). The experiment in a line: In vitro DENV2 NS2B/NS3 protease assay with fluorogenic peptide substrate. The format is biochemical. To be noted: for inhibition at 50 µM: read-out: inhibition at 50 µmol/L (preliminary screening). The essentials: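 Screened at 50 µmol/L; IC50 measured only when inhibition exceeded 10%. DENV2 NS2B-NS3 (0.57 µmol/L) and test compound in DMSO, in Tris–HCl pH 8.5, preincubated 10 min at 37 °C, 200 rpm. […] added, shaken 60 min more; fluorescence read, blank-subtracted. Triplicates, 3 independent experiments, mean±SD; IC50 read graphically from log concentration vs % inhibition.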
Sequence of DENV2 NS2B/NS3 protease (P14340 1476-2093 limits assumed): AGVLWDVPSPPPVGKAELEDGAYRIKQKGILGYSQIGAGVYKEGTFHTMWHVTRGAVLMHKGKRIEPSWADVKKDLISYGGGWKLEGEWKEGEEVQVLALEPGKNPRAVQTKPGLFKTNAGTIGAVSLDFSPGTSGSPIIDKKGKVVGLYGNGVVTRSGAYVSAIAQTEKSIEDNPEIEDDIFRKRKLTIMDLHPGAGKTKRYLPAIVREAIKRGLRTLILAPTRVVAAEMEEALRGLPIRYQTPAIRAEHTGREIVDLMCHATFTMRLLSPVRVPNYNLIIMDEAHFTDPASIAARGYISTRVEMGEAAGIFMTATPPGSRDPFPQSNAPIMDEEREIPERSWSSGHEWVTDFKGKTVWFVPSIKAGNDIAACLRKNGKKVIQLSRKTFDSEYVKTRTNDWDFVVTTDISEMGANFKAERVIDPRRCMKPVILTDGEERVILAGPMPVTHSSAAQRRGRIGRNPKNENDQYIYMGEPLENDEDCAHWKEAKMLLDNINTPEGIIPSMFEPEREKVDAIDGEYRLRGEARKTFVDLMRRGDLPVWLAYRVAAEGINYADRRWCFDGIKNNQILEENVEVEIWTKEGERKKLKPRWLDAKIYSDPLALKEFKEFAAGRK
Sequence of DENV2 NS2B/NS3 protease (P14340 1346-1475 partner limits assumed): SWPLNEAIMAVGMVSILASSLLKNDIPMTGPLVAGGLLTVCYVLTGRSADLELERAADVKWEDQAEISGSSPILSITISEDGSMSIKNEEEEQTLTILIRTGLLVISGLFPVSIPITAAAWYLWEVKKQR

Broadly, the Ki is the equilibrium dissociation constant of an inhibitor or competing ligand from its target. With `CC(C)=CC[C@@H]1C(C)=CC[C@@H](c2ccccc2)[C@@H]1C(=O)c1c(O)cc(O)cc1O` [4-hydroxypanduratin A], the Ki on DEN2 serine protease is 21 µM.
The IC50 is the concentration that inhibits the measured activity by half. Take `O=C1C(=Cc2ccc([N+](=O)[O-])cc2)CN(CC(=O)c2ccc(F)cc2)CC1=Cc1ccc([N+](=O)[O-])cc1` [Compound 4e, 1-(2-(4-Fluorophenyl)-2-oxoethyl)-3,5-bis(4-nitrobenzylidene)piperidin-4-one]: at DENV2 NS2B/NS3 protease, inhibition was half-maximal at 15.2 ± 1.1 µM (IC50) and the inhibition at 50 µM was more than 10%.
On the same counts, the results for `COc1ccc(C(=O)CN2CC(=Cc3ccc([N+](=O)[O-])cc3)C(=O)C(=Cc3ccc([N+](=O)[O-])cc3)C2)cc1` [Compound 4j, 1-(2-(4-Methoxyphenyl)-2-oxoethyl)-3,5-bis(4-nitrobenzylidene)piperidin-4-one] are 16.2 ± 1.3 µM and more than 10%.
In the case of `COc1cc(O)c(C(=O)[C@@H]2[C@H](CC=C(C)C)C(C)=CC[C@H]2c2ccccc2)c(O)c1` [Panduratin A, panduratin A, reference compound], the IC50 at DENV2 NS2B/NS3 protease was determined as 57.3 ± 1.3 µM. For the same compound, the Ki on DEN2 serine protease is 25 µM.
